Data published in ChEMBL document CHEMBL1275537, “In vitro activities of tigecycline and 10 other antimicrobials against nonpigmented rapidly growing mycobacteria” (2008).
Converted amounts (≈) assume the structure as drawn.

Experiments:
Format in all cases: functional
[1] = system: Mycobacterium mucogenicum; assay: Antibacterial activity against nonpigmented rapidly growing Mycobacterium mucogenicum after 3 days by broth microdilution method; conditions: Mycolicibacterium mucogenicum, 72 h
Summary of the method: (§1)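 MIC by broth microdilution. Strains are collection strains and clinical isolates, grown on 5% sheep blood tryptic soy agar at 35°C for 4 days in room air. Inoculum is made straight from the blood agar plates in cation-supplemented Mueller-Hinton broth with 0.02% Tween 80. Doubling dilutions run 64 to 0.03 µg/ml. Plates are incubated at 30°C in room air and read at 3 days. E. coli ATCC 25922, S. aureus ATCC 29213 and E. faecalis ATCC 29212 serve as controls. MIC50 and MIC90 are given where ≥10 strains were tested, otherwise the range.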

[2] = system: Mycolicibacterium mageritense; assay: Antibacterial activity against nonpigmented rapidly growing Mycobacterium mageritense after 3 days by broth microdilution method; conditions: 72 h; summary of the method: as §1
Mycobacterium alvei = assay: Antibacterial activity against nonpigmented rapidly growing Mycobacterium alvei after 3 days by broth microdilution method; conditions: Mycolicibacterium alvei, 72 h; summary of the method: as §1
[3] = system: Mycolicibacterium smegmatis; assay: Antibacterial activity against nonpigmented rapidly growing Mycobacterium smegmatis after 3 days by broth microdilution method; conditions: 72 h; summary of the method: as §1
Mycobacterium porcinum = assay: Antibacterial activity against nonpigmented rapidly growing Mycobacterium porcinum after 3 days by broth microdilution method; conditions: Mycolicibacterium porcinum, 72 h; summary of the method: as §1
Mycobacterium septicum = assay: Antibacterial activity against nonpigmented rapidly growing Mycobacterium septicum after 3 days by broth microdilution method; conditions: Mycolicibacterium septicum, 72 h; summary of the method: as §1
Mycobacterium wolinskyi = assay: Antibacterial activity against nonpigmented rapidly growing Mycobacterium wolinskyi after 3 days by broth microdilution method; conditions: Mycolicibacterium wolinskyi, 72 h; summary of the method: as §1
[4] = system: Mycobacteroides abscessus; assay: Antibacterial activity against nonpigmented rapidly growing Mycobacterium abscessus after 3 days by broth microdilution method; conditions: 72 h; summary of the method: as §1
Mycobacteroides chelonae = assay: Antibacterial activity against nonpigmented rapidly growing Mycobacterium chelonae after 3 days by broth microdilution method; conditions: 72 h; summary of the method: as §1
[5] = system: Mycolicibacterium peregrinum; assay: Antibacterial activity against nonpigmented rapidly growing Mycobacterium peregrinum after 3 days by broth microdilution method; conditions: 72 h; summary of the method: as §1
[6] = system: Mycolicibacterium fortuitum; assay: Antibacterial activity against nonpigmented rapidly growing Mycobacterium fortuitum after 3 days by broth microdilution method; conditions: 72 h; summary of the method: as §1

MIC [1] | MIC [2] | MIC (Mycobacterium alvei) | MIC [3] | MIC (Mycobacterium porcinum) | MIC (Mycobacterium septicum) | MIC (Mycobacterium wolinskyi) | MIC50 [4] | MIC90 [4] | MIC50 (Mycobacteroides chelonae) | MIC90 (Mycobacteroides chelonae) | MIC50 [5] | MIC90 [5] | MIC50 [6] | MIC90 [6] | Structure (SMILES)
0.5 mg/L (≈ 1.17 µM) | 1 mg/L (≈ 2.34 µM) | 2 mg/L (≈ 4.68 µM) | 1 mg/L (≈ 2.34 µM) | 2 mg/L (≈ 4.68 µM) | 32 mg/L (≈ 74.9 µM) | 1 mg/L (≈ 2.34 µM) | – | – | – | – | – | – | – | – | CO[C@@]1(NC(=O)Cc2cccs2)C(=O)N2C(C(=O)O)=C(COC(N)=O)CS[C@@H]21 [CEFOXITIN]
1 mg/L (≈ 2.14 µM) | 8 mg/L (≈ 17.1 µM) | 4 mg/L (≈ 8.56 µM) | ≤ 0.03 mg/L | 1 mg/L (≈ 2.14 µM) | 0.5 mg/L (≈ 1.07 µM) | 8 mg/L (≈ 17.1 µM) | 8 mg/L (≈ 17.1 µM) | 16 mg/L (≈ 34.2 µM) | 4 mg/L (≈ 8.56 µM) | 16 mg/L (≈ 34.2 µM) | 4 mg/L (≈ 8.56 µM) | 8 mg/L (≈ 17.1 µM) | 16 mg/L (≈ 34.2 µM) | 32 mg/L (≈ 68.4 µM) | NC[C@H]1O[C@H](O[C@H]2[C@H](O)[C@@H](O[C@H]3O[C@H](CO)[C@@H](O)[C@H](N)[C@H]3O)[C@H](N)C[C@@H]2N)[C@H](N)C[C@@H]1O [TOBRAMYCIN]
≤ 0.03 mg/L | ≤ 0.03 mg/L | ≤ 0.03 mg/L | ≤ 0.03 mg/L | 8 mg/L | 32 mg/L | 0.25 mg/L | > 64 mg/L | > 64 mg/L | 8 mg/L | 64 mg/L | 8 mg/L | 32 mg/L | 4 mg/L | 64 mg/L | C[C@H]1c2cccc(O)c2C(=O)C2=C(O)[C@]3(O)C(=O)C(C(N)=O)=C(O)[C@@H](N(C)C)[C@@H]3[C@@H](O)[C@@H]21.O [DOXYCYCLINE]

Further lines, the compound ahead of its results:

Structure (SMILES) | MIC [1] | MIC [2] | MIC (Mycobacterium alvei) | MIC [3] | MIC (Mycobacterium porcinum) | MIC (Mycobacterium septicum) | MIC (Mycobacterium wolinskyi) | MIC50 [4] | MIC90 [4] | MIC50 (Mycobacteroides chelonae) | MIC90 (Mycobacteroides chelonae) | MIC50 [5] | MIC90 [5] | MIC50 [6] | MIC90 [6]
CC[C@H]1OC(=O)[C@H](C)[C@@H](O[C@H]2C[C@@](C)(OC)[C@@H](O)[C@H](C)O2)[C@H](C)[C@@H](O[C@@H]2O[C@H](C)C[C@H](N(C)C)[C@H]2O)[C@](C)(O)C[C@@H](C)CN(C)[C@H](C)[C@@H](O)[C@]1(C)O [AZITHROMYCIN] | ≤ 0.03 mg/L | 2 mg/L (≈ 2.67 µM) | ≤ 0.03 mg/L | 0.06 mg/L (≈ 0.0801 µM) | 32 mg/L (≈ 42.7 µM) | 0.5 mg/L (≈ 0.668 µM) | 128 mg/L (≈ 171 µM) | 0.5 mg/L (≈ 0.668 µM) | 2 mg/L (≈ 2.67 µM) | 0.5 mg/L (≈ 0.668 µM) | 16 mg/L (≈ 21.4 µM) | 0.5 mg/L (≈ 0.668 µM) | 64 mg/L (≈ 85.4 µM) | 8 mg/L (≈ 10.7 µM) | > 64 mg/L
CC[C@H]1OC(=O)[C@H](C)[C@@H](O[C@H]2C[C@@](C)(OC)[C@@H](O)[C@H](C)O2)[C@H](C)[C@@H](O[C@@H]2O[C@H](C)C[C@H](N(C)C)[C@H]2O)[C@](C)(OC)C[C@@H](C)C(=O)[C@H](C)[C@@H](O)[C@]1(C)O [CLARITHROMYCIN] | ≤ 0.03 mg/L | 2 mg/L (≈ 2.67 µM) | ≤ 0.03 mg/L | ≤ 0.03 mg/L | 0.5 mg/L (≈ 0.668 µM) | ≤ 0.03 mg/L | 32 mg/L (≈ 42.8 µM) | ≤ 0.03 mg/L | 1 mg/L (≈ 1.34 µM) | 0.06 mg/L (≈ 0.0802 µM) | 4 mg/L (≈ 5.35 µM) | 0.06 mg/L (≈ 0.0802 µM) | 2 mg/L (≈ 2.67 µM) | 2 mg/L (≈ 2.67 µM) | 16 mg/L (≈ 21.4 µM)
CC[C@H]1OC(=O)[C@H](C)[C@@H](O[C@H]2C[C@@](C)(OC)[C@@H](O)[C@H](C)O2)[C@H](C)[C@@H](O[C@@H]2O[C@H](C)C[C@H](N(C)C)[C@H]2O)[C@](C)(O)C[C@@H](C)C(=O)[C@H](C)[C@@H](O)[C@]1(C)O [ERYTHROMYCIN] | ≤ 0.03 mg/L | 32 mg/L (≈ 43.6 µM) | ≤ 0.03 mg/L | 0.12 mg/L (≈ 0.164 µM) | 8 mg/L (≈ 10.9 µM) | 2 mg/L (≈ 2.73 µM) | 128 mg/L (≈ 174 µM) | 1 mg/L (≈ 1.36 µM) | 16 mg/L (≈ 21.8 µM) | 0.5 mg/L (≈ 0.681 µM) | 32 mg/L (≈ 43.6 µM) | 1 mg/L (≈ 1.36 µM) | 16 mg/L (≈ 21.8 µM) | 64 mg/L (≈ 87.2 µM) | > 64 mg/L
O=C(O)c1cn(C2CC2)c2cc(N3CCNCC3)c(F)cc2c1=O [CIPROFLOXACIN] | ≤ 0.03 mg/L | ≤ 0.03 mg/L | ≤ 0.03 mg/L | 0.12 mg/L (≈ 0.362 µM) | ≤ 0.03 mg/L | 0.12 mg/L (≈ 0.362 µM) | 0.25 mg/L (≈ 0.754 µM) | 2 mg/L (≈ 6.04 µM) | 8 mg/L (≈ 24.1 µM) | 0.12 mg/L (≈ 0.362 µM) | 2 mg/L (≈ 6.04 µM) | ≤ 0.03 mg/L | 0.06 mg/L (≈ 0.181 µM) | ≤ 0.03 mg/L | 0.12 mg/L (≈ 0.362 µM)
C[C@H]1COc2c(N3CCN(C)CC3)c(F)cc3c(=O)c(C(=O)O)cn1c23.C[C@H]1COc2c(N3CCN(C)CC3)c(F)cc3c(=O)c(C(=O)O)cn1c23.O [LEVOFLOXACIN] | 0.06 mg/L | ≤ 0.03 mg/L | ≤ 0.03 mg/L | ≤ 0.03 mg/L | 0.06 mg/L | 0.12 mg/L | 0.06 mg/L | 16 mg/L | 32 mg/L | 0.5 mg/L | 8 mg/L | 0.06 mg/L | 0.25 mg/L | 0.06 mg/L | 0.25 mg/L
CN(C)c1cc(NC(=O)CNC(C)(C)C)c(O)c2c1C[C@H]1C[C@H]3[C@H](N(C)C)C(O)=C(C(N)=O)C(=O)[C@@]3(O)C(O)=C1C2=O [TIGECYCLINE] | ≤ 0.03 mg/L | ≤ 0.03 mg/L | ≤ 0.03 mg/L | ≤ 0.03 mg/L | 0.06 mg/L (≈ 0.102 µM) | ≤ 0.03 mg/L | 0.12 mg/L (≈ 0.205 µM) | 0.06 mg/L (≈ 0.102 µM) | 0.5 mg/L (≈ 0.854 µM) | 0.12 mg/L (≈ 0.205 µM) | 0.5 mg/L (≈ 0.854 µM) | 0.06 mg/L (≈ 0.102 µM) | 0.06 mg/L (≈ 0.102 µM) | ≤ 0.03 mg/L | 0.25 mg/L (≈ 0.427 µM)
NCC[C@H](O)C(=O)N[C@@H]1C[C@H](N)[C@@H](O[C@H]2O[C@H](CN)[C@@H](O)[C@H](O)[C@H]2O)[C@H](O)[C@H]1O[C@H]1O[C@H](CO)[C@@H](O)[C@H](N)[C@H]1O [AMIKACIN] | 0.25 mg/L (≈ 0.427 µM) | 0.5 mg/L (≈ 0.854 µM) | ≤ 0.5 mg/L | ≤ 0.03 mg/L | 0.25 mg/L (≈ 0.427 µM) | 1 mg/L (≈ 1.71 µM) | 1 mg/L (≈ 1.71 µM) | 2 mg/L (≈ 3.42 µM) | 8 mg/L (≈ 13.7 µM) | 1 mg/L (≈ 1.71 µM) | 16 mg/L (≈ 27.3 µM) | 0.5 mg/L (≈ 0.854 µM) | 1 mg/L (≈ 1.71 µM) | 1 mg/L (≈ 1.71 µM) | 2 mg/L (≈ 3.42 µM)
